Source: PubChem
GalR3 antag – antagonists of human GalR3; O60755; HEK293 GalR3-CNG cAMP membrane potential fluorescence; galR3 body fused to GalR1 C-terminus; inhibition, % at 3 µM; 360,000 compounds, 0.44% hits; AID 651719;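 active = inhibition above the screen-wide average plus 3 SD, cut at about 13% in these data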;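 also: forskolin and galanin both at EC90 stimulate the cells; cAMP rise reported by CNG channel membrane potential dye signal; 0% = forskolin plus galanin with DMSO and 100% = forskolin alone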
OX1R antag-1 – antagonists of human orexin 1 receptor | O43613 | CHO/OX1R cells, Fluo-8 calcium fluorescence, orexin A | inhibition, % at 5 µM | 330,000 compounds, 0.43% hits;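 active = inhibition above its plate's threshold, mean inhibition of all tested compounds on the plate plus 3 SD, cut at about 37% in these data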;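 also: 0% = orexin A challenge wells and 100% = SB-334867-A antagonist wells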
Target sequence (O43613 whole entry, looked up): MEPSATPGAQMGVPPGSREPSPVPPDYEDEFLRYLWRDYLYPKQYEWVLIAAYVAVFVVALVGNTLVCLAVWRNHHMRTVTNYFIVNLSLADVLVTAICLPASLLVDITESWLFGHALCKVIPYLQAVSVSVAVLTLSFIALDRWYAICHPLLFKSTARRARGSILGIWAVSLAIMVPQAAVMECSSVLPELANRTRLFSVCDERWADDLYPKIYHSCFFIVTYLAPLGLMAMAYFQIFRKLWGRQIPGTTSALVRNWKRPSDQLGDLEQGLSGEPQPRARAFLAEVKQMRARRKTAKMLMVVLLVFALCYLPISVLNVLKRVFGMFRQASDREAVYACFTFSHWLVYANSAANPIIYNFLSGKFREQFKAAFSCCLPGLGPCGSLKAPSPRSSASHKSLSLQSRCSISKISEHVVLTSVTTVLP
OX1R antag-2 – antagonists of human orexin 1 receptor (OX1R). O43613. OX1R-expressing cells, FRET antagonist read-out. inhibition, % at 6.6 µM. 330,000 compounds, 1.8% hits; in the data active = inhibition mostly above about 38%, no sharp cut-off; inactive = mostly below about 40%;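 also: 0% = agonist challenge alone and 100% = reference antagonist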
CHO parental Ca – signal in parental CHO cells, OX1R antagonist counter-screen; parental CHO-K1, ATP-induced calcium, Fluo-8 fluorescence; inhibition, % at 5.6 µM; 330,000 compounds, 0.63% hits; AID 463079;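 active = inhibition above that plate's mean sample inhibition plus 3 SD, cut at about 26% in these data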;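 also: 0% = ATP-challenged DMSO wells and 100% = DMSO wells without ATP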
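Material – parental CHO cells · Reagent – ATP stimulus · Compound – single nominal dose of 5.6 µM per compound · Detection – Fluo-8 fluorescence · Read-out basis – percent inhibition of calcium signal · Controls – ATP-challenged DMSO wells low, unchallenged DMSO wells high · Repeats – no replicates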
GPR7 antagonist – blocks human GPR7 receptor signaling | P48145 | GPR7-expressing cells, fluorescence antagonist assay | inhibition, % at 4.4 µM | 290,000 compounds, 1.1% hits | AID 1861; in the data active = inhibition above about 16%, passing the limit was not always enough;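 also: cells stimulated with the agonist NPW; 0% = agonist with vehicle and 100% = vehicle without agonist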
* = called active by the depositor; / = no result shown; ! = a repeat was not active. The list is not random: actives were taken first. Their share in the collection is about 3.1%.

SMILES	GalR3 antag	OX1R antag-1	OX1R antag-2	CHO parental Ca	GPR7 antagonist
C=CCN1C(=O)c2ccc(C(=O)N(C)CC(=O)Nc3ccc(OCC)c(OCC)c3)cc2C1=O	-1	-5	27	39*	/
Cc1ccc(S(=O)(=O)c2nc(-c3cccs3)oc2NCCCN(C)C)cc1	-2	-2	19	-10	-1
COc1ccc(-c2csc3nc[nH]c(=O)c23)cc1	-6	-11	14	-3	-2
COc1ccc(NC(=O)C2Cc3c(-c4cccc(F)c4)ccnc3O2)cc1 (stereo not given)	-3	/	/	/	/
CC(C)(Oc1ccc(Cl)cc1)C(=O)Nc1ccncc1	-5	19	38	37*	9
Cc1csc(=O)n1CC(=O)OCC(=O)NNC(=O)c1ccc([N+](=O)[O-])cc1	-2	-1	76*	0	/
COc1ccccc1NC(=S)NCCc1c[nH]c2ccccc12	3	15	54	13	-1
Cc1nccn1CCCNC(=O)c1nc(Cn2cc([N+](=O)[O-])cn2)no1	13*	6	12	0	-3
C(=N\Nc1nc2ccccc2s1)/c1ccc2c(c1)OCO2	1	5	75*	-6	-7
Cc1cccn2c(=O)c3cc(C(=O)NCC4CCCO4)c(=N)n(CCN4CCOCC4)c3nc12 (stereo not given)	-3	-5	162*	-18	-9
Cc1ccc(N(CC(=O)NC2CC2)S(=O)(=O)c2ccccc2)c(C)c1	-3	-2	18	-6	17
COC(=O)C(Cc1ccc(OC(=O)c2ccc(C)cc2)cc1)N1Cc2ccccc2C1=O (stereo not given)	/	24	22	44*	16
CSCC(=O)N1CCC(Oc2cccc(C(=O)NCc3ccccn3)c2)CC1	6	-6	3	-7	-4
Cc1ccc2nc(-c3cccc(SC4CCCCC4)c3)c(NCc3ccccc3)n2c1	-7	16	11	-13	/
O=c1oc2ccccc2cc1-c1nc(-c2cccs2)cs1	-6	3	51*	-30	-12
O=C(OCCN1C(=O)c2ccccc2C1=O)c1cc(S(=O)(=O)N2CCOCC2)ccc1Cl	6	-10	23	0	2
Cc1cc(Cl)ccc1OCC(=O)NNC(=O)C1CCN(c2ncnc3sc(C)c(C)c23)CC1	-6	21	33*	1	/
Cc1cc(C)c2nc3nc(C)c(C)cc3c(N)c2c1	-2	/	/	/	-2
Cc1[nH][nH]c(=O)c1N=Nc1ccc(S(N)(=O)=O)cc1	4	0	41*	-8	/
CC(=O)N1CCN(S(=O)(=O)c2ccc3c(c2)CCC(=O)N3)CC1	-2	3	0	-4	/
NNC(=O)c1sccc1OCc1ccc(F)cc1	-8	-35	18	-42	-5
CCN(CC)c1ccc(/C=C2\C(=O)c3ccc(C(=O)O)cc3C2=O)cc1	-3	87*	27	51*	7
CC(C)Oc1ccc(S(=O)(=O)N2CCCCC2)cc1NC(=O)CN1CCCC1c1cccs1 (stereo not given)	-6	-8	-12	8	/
Cc1cccc(N=C2NC(=O)/C(=C/c3cccn3C)S2)c1C	-1	-34	5	-24	-7
Cc1ccc(NN2C(=O)C=C(c3ccc(Cl)cc3)C2=O)cc1	1	73*	39	68*	3
SMILES	GalR3 antag	OX1R antag-1	OX1R antag-2	CHO parental Ca	GPR7 antagonist
Nc1cc(Cl)ccc1C(=O)OCC(=O)NC1CCCCC1	-2	17	25	30*	0
CSCCC(NC(=O)c1ccc([N+](=O)[O-])cc1Cl)C(=O)OCC(=O)N1CCN(C(C)=O)CC1 (stereo not given)	4	-3	55*	1	/
Fc1ccc2[nH]c3c(NCc4ccccc4)ncnc3c2c1	-11	3	59*	70*	28
O=C(Nc1cccc(Cl)c1)Nc1nc(-c2ccccc2)cs1	-2	34	46	37*	-2
CN(C)c1ccc2nc3ccc(=[N+](C)C)cc-3sc2c1	-3	9	59*	-10	-4
Cc1ccc2c(c1)c(N=O)c(O)n2Cc1ccc(Cl)cc1	5	-2	6	36*	-5
CC(=O)C(C)n1c(CN(C)Cc2ccccc2)nc2c1c(=O)n(C)c(=O)n2C (stereo not given)	-4	8	13	-7	-1
O=C(Nc1ccc([N+](=O)[O-])cc1)Nc1cnccn1	1	6	67*	2	13
CNC(=O)c1c(NC(=O)c2cccc(C)c2)sc2c1CCC2	-2	-18	44*	-20	14
NC(=S)N/N=C/c1ccc2cccc(OCc3ccccc3)c2n1	-8	-13	21	-12	-35
Cc1ccc(S(=O)(=O)N(C(=O)c2ccco2)c2cc3sc(=O)oc3c3ccccc23)cc1	-1	62*	10	76*	0
NC(=O)c1ccsc1NC(=O)c1ccc([N+](=O)[O-])o1	-5	32	34*	-4	/
COc1cccc(/C=C2/SC(=S)N(CCCC(=O)Nc3ccc(O)cc3)C2=O)c1	0	10	73*	-9	-19
COc1ccc(CCC(=O)OCC(=O)Nc2sccc2C(N)=O)cc1	-5	55*	11	33*	/
Cn1nc(OC(=O)Nc2ccc(F)cc2)cc1C(F)(F)F	1	13	12	8	6
Cc1ccc(NC(=O)CNc2ccccc2N2CCCC2=O)cc1S(=O)(=O)N1CCCCC1	-6	-22	0	-21	/
CCOc1ccccc1NC(=O)Nc1ccsc1C(=O)OC	-3	-24	44	-17	-9
O=C(Nc1cccnc1)c1ccc2c(c1)C(=O)N(CC1CCCO1)C2=O (stereo not given)	-4	-5	73*	-6	-7
COc1ccc(O)c(-c2cn[nH]c2-c2cccs2)c1	-2	-10	11	-1	20*
CCOC(=O)C1CCCN(c2cc(NCCCO)c([N+](=O)[O-])c3nonc23)C1 (stereo not given)	0	-30	73*	-6	-4
CC(=O)CC1c2cc(F)ccc2C=C(c2ccsc2)N1c1ccc(-c2cccnc2)cc1 (stereo not given)	-9	/	/	/	/
Cc1ccc(-n2c(C)nnc2SCC(=O)NC2CCCC2)cc1	-2	-16	20	-3	4
CC(=O)N1c2ccc(S(=O)(=O)N3CCCCC3)cc2CC1C(=O)Nc1ccc(F)cc1C (stereo not given)	-8	-11	10	15	2
CCOc1ccc(/C=N/NC(=O)c2cc3c(OC)cccc3[nH]2)cc1	-11	-19	24	8	-6
COc1ccc(NC(=O)CCCSc2nc(-c3ccco3)cc(C(F)(F)F)n2)cc1OC	1	-10	66*	-13	-8
